Reference: ChEMBL document CHEMBL1130321, “Synthesis and in vitro activity of 3 beta-substituted-3 alpha-hydroxypregnan-20-ones: allosteric modulators of the GABAA receptor” (J Med Chem, 1997)

target: GABA-A receptor; anion channel; assay: Ability to allosterically modulate the binding of [35S]TBPS to gamma-aminobutyric-acid A receptor in rat brain cortical P2 membranes.; format: cell membranes, Membrane
In short: (§1)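 Rat cortical P2 membranes washed in 200 mM NaCl/50 mM Na-K phosphate pH 7.4. Incubated with 2 nM [35S]TBPS, 5 µM GABA and compound at nine concentrations from 1 nM to 10 µM final (DMSO 0.5% final), 90 min at room temperature. Nonspecific binding was defined with 2 µM unlabeled TBPS. Read-out was filtration and scintillation counting. IC50 and Imax came from partial or full inhibition fits chosen by F-test. Values are mean ± SEM of 3-9 experiments.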

Point of comparison: `CC(=O)[C@H]1CC[C@H]2[C@@H]3CC[C@H]4C[C@@](O)(CI)CC[C@]4(C)[C@H]3CC[C@]12C`, IC50 702 nM. Against it:
- CCC[C@@]1(O)CC[C@@]2(C)[C@@H](CC[C@@H]3[C@@H]2CC[C@]2(C)[C@@H](C(C)=O)CC[C@@H]32)C1 — 4.1-fold lower, 173 nM
- CC(=O)[C@H]1CC[C@H]2[C@@H]3CC[C@H]4C[C@@](O)(CC(N)=O)CC[C@]4(C)[C@H]3CC[C@]12C — higher, > 10000 nM
- C#CC[C@@]1(O)CC[C@@]2(C)[C@H](CC[C@@H]3[C@@H]2CC[C@]2(C)[C@@H](C(C)=O)CC[C@@H]32)C1 — 3.3-fold lower, 214 nM
- CC(=O)[C@H]1CC[C@H]2[C@@H]3CC[C@@H]4C[C@@](O)(CCl)CC[C@]4(C)[C@H]3CC[C@]12C — 2.9-fold lower, 243 nM
- CC(=O)[C@H]1CC[C@H]2[C@@H]3CC[C@H]4C[C@@](O)(CCl)CC[C@]4(C)[C@H]3CC[C@]12C — 9.9-fold lower, 71 nM
- CC(=O)[C@H]1CC[C@H]2[C@@H]3CC[C@H]4C[C@@](O)(CN(C)C)CC[C@]4(C)[C@H]3CC[C@]12C — higher, > 10000 nM
- C=C[C@@]1(O)CC[C@@]2(C)[C@H](CC[C@@H]3[C@@H]2CC[C@]2(C)[C@@H](C(C)=O)CC[C@@H]32)C1 — 16-fold lower, 43 nM
- CCCOC[C@@]1(O)CC[C@@]2(C)[C@@H](CC[C@@H]3[C@@H]2CC[C@]2(C)[C@@H](C(C)=O)CC[C@@H]32)C1 — within 1.5-fold, 655 nM
- COC[C@@]1(O)CC[C@@]2(C)[C@@H](CC[C@@H]3[C@@H]2CC[C@]2(C)[C@@H](C(C)=O)CC[C@@H]32)C1 — 9.2-fold lower, 76 nM
- CC[C@@]1(O)CC[C@@]2(C)[C@H](CC[C@@H]3[C@@H]2CC[C@]2(C)[C@@H](C(C)=O)CC[C@@H]32)C1 — 5.2-fold lower, 135 nM
- CC(=O)[C@H]1CC[C@H]2[C@@H]3CC[C@H]4C[C@@](O)(CBr)CC[C@]4(C)[C@H]3CC[C@]12C — 3.1-fold lower, 224 nM
- CC(C)(C)OC(=O)c1ncn2c1C1CCCN1C(=O)c1c(Br)cccc1-2 (configuration not stated) — 120-fold lower, 6.1 nM
- CC(=O)[C@H]1CC[C@H]2[C@@H]3CC[C@H]4C[C@@](O)(CF)CC[C@]4(C)[C@H]3CC[C@]12C — 3.1-fold lower, 228 nM

organism: Rattus norvegicus; assay: Percent of maximal extent of inhibition was calculated by fitting [35S]TBPS inhibition data to a sigmoid function (rat brain cortical P2 membranes).; format: functional; in short: as §1

Point of comparison: `C=C[C@@]1(O)CC[C@@]2(C)[C@H](CC[C@@H]3[C@@H]2CC[C@]2(C)[C@@H](C(C)=O)CC[C@@H]32)C1`, Imax 103%. Against it:
- C#C[C@@]1(O)CC[C@@]2(C)[C@H](CC[C@@H]3[C@@H]2CC[C@]2(C)[C@@H](C(C)=O)CC[C@@H]32)C1 — lower, 101%
- CCC[C@@]1(O)CC[C@@]2(C)[C@@H](CC[C@@H]3[C@@H]2CC[C@]2(C)[C@@H](C(C)=O)CC[C@@H]32)C1 — lower, 42%
- CC(=O)[C@H]1CC[C@H]2[C@@H]3CC[C@H]4C[C@@](O)(CC(N)=O)CC[C@]4(C)[C@H]3CC[C@]12C — lower, 28%
- C#CC[C@@]1(O)CC[C@@]2(C)[C@H](CC[C@@H]3[C@@H]2CC[C@]2(C)[C@@H](C(C)=O)CC[C@@H]32)C1 — lower, 101%
- CC(=O)[C@H]1CC[C@H]2[C@@H]3CC[C@@H]4C[C@@](O)(CCl)CC[C@]4(C)[C@H]3CC[C@]12C — the same, 103%
- CC(=O)[C@H]1CC[C@H]2[C@@H]3CC[C@H]4C[C@@](O)(CCl)CC[C@]4(C)[C@H]3CC[C@]12C — lower, 33%
- CC(=O)[C@H]1CC[C@H]2[C@@H]3CC[C@H]4C[C@@](O)(CN(C)C)CC[C@]4(C)[C@H]3CC[C@]12C — lower, 0%
- CC(=O)[C@H]1CC[C@H]2[C@@H]3CC[C@@H]4C[C@](C)(O)CC[C@]4(C)[C@H]3CC[C@]12C — higher, 104%
- CN1C(=O)CN=C(c2ccccc2)c2cc(Cl)ccc21 — lower, 49%
- CCCOC[C@@]1(O)CC[C@@]2(C)[C@@H](CC[C@@H]3[C@@H]2CC[C@]2(C)[C@@H](C(C)=O)CC[C@@H]32)C1 — lower, 94%
- COC[C@@]1(O)CC[C@@]2(C)[C@@H](CC[C@@H]3[C@@H]2CC[C@]2(C)[C@@H](C(C)=O)CC[C@@H]32)C1 — higher, 104%
- CC[C@@]1(O)CC[C@@]2(C)[C@H](CC[C@@H]3[C@@H]2CC[C@]2(C)[C@@H](C(C)=O)CC[C@@H]32)C1 — lower, 95%
- CC(=O)[C@H]1CC[C@H]2[C@@H]3CC[C@H]4C[C@@](O)(CI)CC[C@]4(C)[C@H]3CC[C@]12C — lower, 50%
- CC(=O)[C@H]1CC[C@H]2[C@@H]3CC[C@H]4C[C@@](O)(CBr)CC[C@]4(C)[C@H]3CC[C@]12C — lower, 44%
- CC(C)(C)OC(=O)c1ncn2c1C1CCCN1C(=O)c1c(Br)cccc1-2 (configuration not stated) — lower, 27%
- CC(=O)[C@H]1CC[C@H]2[C@@H]3CC[C@H]4C[C@@](O)(CF)CC[C@]4(C)[C@H]3CC[C@]12C — lower, 79%

target: T1, GABA-A receptor; alpha-1/beta-2/gamma-2 (Homo sapiens, UniProt P14867+P18507+P47870); assay: Potentiation of GABA-activated currents in Xenopus oocytes expressing cloned human alpha-1-beta-2-gamma-2L subunits of GABA-A receptor; format: functional, cell-based, Oocyte
T1 sequence (P14867 whole entry): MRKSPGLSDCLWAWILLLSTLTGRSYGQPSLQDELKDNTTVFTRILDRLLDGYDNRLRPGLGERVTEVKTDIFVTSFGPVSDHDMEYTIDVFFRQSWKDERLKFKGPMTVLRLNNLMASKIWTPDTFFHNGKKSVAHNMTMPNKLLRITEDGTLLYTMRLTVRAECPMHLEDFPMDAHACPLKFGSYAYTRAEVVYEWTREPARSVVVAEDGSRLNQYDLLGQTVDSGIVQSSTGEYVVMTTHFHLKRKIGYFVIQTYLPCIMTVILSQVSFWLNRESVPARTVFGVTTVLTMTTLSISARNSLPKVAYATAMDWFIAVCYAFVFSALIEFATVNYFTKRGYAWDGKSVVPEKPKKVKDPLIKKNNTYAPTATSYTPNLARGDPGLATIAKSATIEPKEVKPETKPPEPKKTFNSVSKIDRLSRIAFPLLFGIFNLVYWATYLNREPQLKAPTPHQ
T1 sequence (P47870 whole entry): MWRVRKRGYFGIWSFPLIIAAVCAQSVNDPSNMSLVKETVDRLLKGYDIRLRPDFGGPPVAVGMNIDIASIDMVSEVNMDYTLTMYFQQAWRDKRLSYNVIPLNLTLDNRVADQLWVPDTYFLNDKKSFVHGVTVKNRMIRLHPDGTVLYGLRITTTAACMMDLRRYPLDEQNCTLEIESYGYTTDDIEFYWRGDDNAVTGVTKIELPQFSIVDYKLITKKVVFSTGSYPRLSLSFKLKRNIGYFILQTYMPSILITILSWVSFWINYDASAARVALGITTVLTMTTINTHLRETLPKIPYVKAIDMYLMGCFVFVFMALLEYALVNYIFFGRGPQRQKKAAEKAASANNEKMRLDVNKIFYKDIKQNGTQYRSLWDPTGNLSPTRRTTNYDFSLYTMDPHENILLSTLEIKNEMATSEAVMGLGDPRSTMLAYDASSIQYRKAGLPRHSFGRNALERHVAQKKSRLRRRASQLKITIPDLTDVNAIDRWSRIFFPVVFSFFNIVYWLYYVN
T1 sequence (P18507 whole entry): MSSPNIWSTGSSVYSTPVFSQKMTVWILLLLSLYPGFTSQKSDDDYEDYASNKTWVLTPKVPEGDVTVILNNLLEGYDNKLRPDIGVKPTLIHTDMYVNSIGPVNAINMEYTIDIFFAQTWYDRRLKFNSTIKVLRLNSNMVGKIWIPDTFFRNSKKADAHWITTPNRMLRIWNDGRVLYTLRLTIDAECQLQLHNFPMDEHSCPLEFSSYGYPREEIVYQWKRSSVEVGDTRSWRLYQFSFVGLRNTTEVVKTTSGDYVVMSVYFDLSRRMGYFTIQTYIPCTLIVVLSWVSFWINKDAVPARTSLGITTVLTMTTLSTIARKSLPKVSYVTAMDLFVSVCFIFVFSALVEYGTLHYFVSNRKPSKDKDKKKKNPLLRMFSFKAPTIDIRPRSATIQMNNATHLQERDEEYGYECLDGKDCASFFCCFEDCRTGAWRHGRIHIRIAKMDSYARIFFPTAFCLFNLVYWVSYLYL
In short: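 Xenopus oocytes were injected with human α1, β2 and γ2L cRNAs at 1:1:1, ~1 ng each. Two-electrode voltage clamp was done in frog Ringer (HEPES 5 mM, pH 7.4). Currents were scaled to the maximum elicited by 3 mM GABA. Steroid was applied in increasing concentrations to a fixed GABA response of ~0.05 fractional current, with DMSO 0.3% final. Data were fitted to a four-parameter logistic and given as mean ± SEM.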

`CC(=O)[C@H]1CC[C@H]2[C@@H]3CC[C@H]4C[C@@](O)(CN(C)C)CC[C@]4(C)[C@H]3CC[C@]12C` showed an EC50 of over 50000 nM.
